The record followed here is ChEMBL document CHEMBL1156261, “Evaluation of substituted N,N'-diarylsulfonamides as activators of the tumor cell specific M2 isoform of pyruvate kinase” (J Med Chem, 2010).

The source made the active and inactive calls.

Assay [1] addresses T1, Pyruvate kinase PKM (Homo sapiens, UniProt P14618). Description: Activation of PKM2 assessed as ATP product formation by luminescent pyruvate kinase-luciferase coupled assay. The method in brief: (§1)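 Recombinant human PKM2 (0.1 nM final) in 50 mM imidazole pH 7.2, 50 mM KCl, 7 mM MgCl2, 0.01% Tween 20, 0.05% BSA; 0.1 mM ADP, 0.5 mM PEP; 1 h at r.t., then Kinase-Glo luciferase read of ATP formed. Activation % = (c−n)/(n−i)×100 against DMSO and no-enzyme controls; 100% ≈ 2-fold over basal signal. Max response taken at 57 μM; three separate experiments.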
Target sequence in this assay (P14618 whole entry): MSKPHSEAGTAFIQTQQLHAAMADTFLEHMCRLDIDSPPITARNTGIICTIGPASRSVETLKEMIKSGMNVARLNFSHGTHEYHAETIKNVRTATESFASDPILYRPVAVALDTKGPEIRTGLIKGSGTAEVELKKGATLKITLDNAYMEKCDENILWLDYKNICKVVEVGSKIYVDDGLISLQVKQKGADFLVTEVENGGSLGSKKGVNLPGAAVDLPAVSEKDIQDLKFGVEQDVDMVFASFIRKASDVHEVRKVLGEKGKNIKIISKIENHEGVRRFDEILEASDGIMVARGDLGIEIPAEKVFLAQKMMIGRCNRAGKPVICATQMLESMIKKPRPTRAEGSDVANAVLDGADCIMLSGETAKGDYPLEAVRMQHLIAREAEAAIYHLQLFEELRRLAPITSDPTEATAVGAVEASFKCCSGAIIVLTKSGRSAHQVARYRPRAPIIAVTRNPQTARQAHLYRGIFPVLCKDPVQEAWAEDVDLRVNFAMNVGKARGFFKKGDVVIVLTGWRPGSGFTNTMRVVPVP

Assay [2] concerns the target T1, Pyruvate kinase PKM. In words: Activation of PKM1 assessed as ATP product formation by luminescent pyruvate kinase-luciferase coupled assay. The gist of the method: (§2)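 Luciferase-coupled ATP production assay run as for PKM2: imidazole pH 7.2 buffer with KCl, MgCl2, Tween 20 and BSA, 0.1 mM ADP, 0.5 mM PEP, 1 h at r.t., Kinase-Glo luminescence. Enzyme final concentrations were PKM1 1 nM, PKL 0.1 nM, PKR 0.1 nM. % activation normalized to DMSO (neutral) and no-enzyme controls.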
Target sequence in this assay (P14618 2-531 limits assumed): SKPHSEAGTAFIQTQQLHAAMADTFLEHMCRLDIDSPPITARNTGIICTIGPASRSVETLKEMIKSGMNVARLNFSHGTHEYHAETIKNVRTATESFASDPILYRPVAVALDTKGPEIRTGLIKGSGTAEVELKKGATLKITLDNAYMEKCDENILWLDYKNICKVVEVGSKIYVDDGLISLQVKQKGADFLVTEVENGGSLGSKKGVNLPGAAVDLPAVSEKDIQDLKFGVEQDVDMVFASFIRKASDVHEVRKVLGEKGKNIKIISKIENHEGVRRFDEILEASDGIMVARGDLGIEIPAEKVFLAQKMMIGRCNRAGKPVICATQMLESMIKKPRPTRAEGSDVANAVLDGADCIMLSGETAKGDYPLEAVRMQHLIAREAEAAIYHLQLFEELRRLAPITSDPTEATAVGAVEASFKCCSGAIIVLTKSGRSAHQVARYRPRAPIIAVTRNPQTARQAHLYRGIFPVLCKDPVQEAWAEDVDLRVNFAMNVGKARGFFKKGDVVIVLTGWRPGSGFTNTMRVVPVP

Assay [3] has as its target Pyruvate kinase PKLR (Homo sapiens) (UniProt P30613). Description: Activation of PKL assessed as pyruvate formation by fluorescent pyruvate kinase-lactate dehydrogenase coupled assay relative to control. On the set-up: concentration or dose not given beside the values.
Assay [4] shares this target. Description: Activation of PKL assessed as ATP product formation by luminescent pyruvate kinase-luciferase coupled assay relative to control. Further details: concentration or dose not given beside the values. The method in brief:
as §2

Assay [5] has the same target. Description: Activation of PKR assessed as pyruvate formation by fluorescent pyruvate kinase-lactate dehydrogenase coupled assay relative to control. On the set-up: concentration or dose not given beside the values.
For assay [6], the target named is T1, Pyruvate kinase PKM. In words: Activation of PKM2 assessed as ATP product formation at 57 uM by luminescent pyruvate kinase-luciferase coupled assay relative to fructose-1,6-bis-phosphate. The method in brief: as §1
Target sequence in this assay (P14618 2-531 limits assumed): as above
The target of assay [7] is T1, Pyruvate kinase PKM. In words: Activation of PKM1 assessed as pyruvate formation by fluorescent pyruvate kinase-lactate dehydrogenase coupled assay.
Target sequence in this assay (P14618 2-531 limits assumed): as above
Assay [8] addresses Pyruvate kinase PKLR (Homo sapiens) (UniProt P30613). Description: Activation of PKR assessed as ATP product formation by luminescent pyruvate kinase-luciferase coupled assay relative to control. Further details: concentration or dose not given beside the values. The method in brief: as §2

Chain of Pyruvate kinase PKLR (Homo sapiens) (P30613 whole entry, looked up): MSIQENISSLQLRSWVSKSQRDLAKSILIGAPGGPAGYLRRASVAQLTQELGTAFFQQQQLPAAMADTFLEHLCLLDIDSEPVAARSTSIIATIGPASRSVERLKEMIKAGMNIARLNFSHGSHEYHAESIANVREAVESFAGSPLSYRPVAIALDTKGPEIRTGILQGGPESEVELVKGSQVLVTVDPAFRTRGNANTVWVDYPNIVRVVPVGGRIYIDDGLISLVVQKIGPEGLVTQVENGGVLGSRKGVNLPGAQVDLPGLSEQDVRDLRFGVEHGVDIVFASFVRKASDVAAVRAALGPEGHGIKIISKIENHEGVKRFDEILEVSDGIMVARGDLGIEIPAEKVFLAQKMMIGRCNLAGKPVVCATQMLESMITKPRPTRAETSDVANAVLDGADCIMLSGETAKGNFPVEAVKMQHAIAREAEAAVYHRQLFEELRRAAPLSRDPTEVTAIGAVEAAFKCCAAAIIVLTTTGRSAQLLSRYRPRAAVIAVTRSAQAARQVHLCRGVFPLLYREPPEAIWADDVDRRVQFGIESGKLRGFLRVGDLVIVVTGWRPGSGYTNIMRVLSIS

Turning to `O=C(c1c(F)cccc1F)N1CCN(S(=O)(=O)c2ccc3c(c2)OCCO3)CC1`, on Pyruvate kinase PKM [1], the AC50 – broadly, the midpoint of the concentration-response curve, whichever way the signal moves – is listed as “Not Active”. Further, the result at Pyruvate kinase PKM [2], at Pyruvate kinase PKM [6] and at Pyruvate kinase PKM [7] was inactive. In addition, the Activity in assay [3], in assay [4], in assay [5] and in assay [8] was below 30% throughout.

Turning to `O=S(=O)(NC1CCN(S(=O)(=O)c2ccc3c(c2)OCCO3)C1)c1c(F)cccc1F` (centres undefined), the AC50 on Pyruvate kinase PKM [1] (read-out: AC50) was above 15 µM. Moreover, the result at Pyruvate kinase PKM [2] and at Pyruvate kinase PKM [7] was inactive. Also, the Activity in assay [3] was below 30%; in assay [4] it was below 30%; in assay [5] it was below 30%; on Pyruvate kinase PKM [6], 82.4%; in assay [8], below 30%.

For `C[C@@H]1CN(S(=O)(=O)c2ccc3c(c2)OCCO3)CCN1S(=O)(=O)c1c(F)cccc1F`, on Pyruvate kinase PKM [1] (read-out: AC50), the concentration at half-maximal activity (AC50) stood at 2.93 µM. Also, the outcome on Pyruvate kinase PKM [2] and on Pyruvate kinase PKM [7] was inactive. Also, the Activity in assay [3] is below 30%; in assay [4], below 30%; in assay [5], below 30%; on Pyruvate kinase PKM [6], 108%; in assay [8], below 30%.

For the molecule `O=S(=O)(NC1CCN(S(=O)(=O)c2c(F)cccc2F)CC1)c1ccc2c(c1)OCCO2`, on Pyruvate kinase PKM [1] (read-out: AC50), the AC50 was 9 µM. The result at Pyruvate kinase PKM [2] and on Pyruvate kinase PKM [7] was inactive. For the same molecule, the Activity in assay [3], in assay [4], in assay [5] and in assay [8] was below 30% in each case.

Consider `O=S(=O)(NC1CCN(S(=O)(=O)c2c(F)cccc2F)C1)c1ccc2c(c1)OCCO2` (centres undefined), for which, on Pyruvate kinase PKM [1] (read-out: AC50), the AC50 was above 10 µM. The result at Pyruvate kinase PKM [2] and at Pyruvate kinase PKM [7] was inactive. The Activity is below 30% in assay [3]; below 30% in assay [4]; below 30% in assay [5]; 83.7% at Pyruvate kinase PKM [6]; below 30% in assay [8].

On to `O=S(=O)(NCC1CN(S(=O)(=O)c2c(F)cccc2F)C1)c1ccc2c(c1)OCCO2`, for which the AC50 on Pyruvate kinase PKM [1] (read-out: AC50) came to 3.05 µM. Also, the outcome on Pyruvate kinase PKM [2] and on Pyruvate kinase PKM [7] was inactive. For the same molecule, the Activity is below 30% in assay [3]; below 30% in assay [4]; below 30% in assay [5]; 108% at Pyruvate kinase PKM [6]; below 30% in assay [8].

As for `C[C@H]1CN(S(=O)(=O)c2ccc3c(c2)OCCO3)CCN1S(=O)(=O)c1c(F)cccc1F`, the half-maximal activity concentration (AC50) at Pyruvate kinase PKM [1] (read-out: AC50) was found to be 9.18 µM. In addition, the result at Pyruvate kinase PKM [2] and on Pyruvate kinase PKM [7] was inactive. In addition, the Activity in assay [3] is below 30%; in assay [4], below 30%; in assay [5], below 30%; on Pyruvate kinase PKM [6], 108%; in assay [8] it was below 30%.

Take `O=S(=O)(c1ccc2c(c1)OCCO2)N1CCN(S(=O)(=O)c2cccc[n+]2[O-])CC1`: the AC50 on Pyruvate kinase PKM [1] (read-out: AC50) is above 10 µM. Moreover, the outcome at Pyruvate kinase PKM [2] and at Pyruvate kinase PKM [7] was inactive. Besides, the Activity is below 30% in assay [3]; below 30% in assay [4]; below 30% in assay [5]; 81.5% at Pyruvate kinase PKM [6]; below 30% in assay [8].

Turning to `O=S(=O)(N[C@H]1CC[C@@H](NS(=O)(=O)c2c(F)cccc2F)CC1)c1ccc2c(c1)OCCO2`, the AC50 on Pyruvate kinase PKM [1] (read-out: AC50) is above 35 µM. Also, the outcome on Pyruvate kinase PKM [2] and on Pyruvate kinase PKM [7] was inactive. The Activity in assay [3] is below 30%; in assay [4], below 30%; in assay [5], below 30%; on Pyruvate kinase PKM [6], 60.7%; in assay [8] it was below 30%.

On to `CC1(C)CCc2cc(S(=O)(=O)N3CCN(S(=O)(=O)c4c(F)cccc4F)CC3)ccc2O1`, for which the outcome at Pyruvate kinase PKM [2] and at Pyruvate kinase PKM [7] was inactive. The Activity in assay [3] was below 30%; in assay [4], below 30%; in assay [5] it was below 30%; on Pyruvate kinase PKM [6], 119%; in assay [8], below 30%.

As to `COc1cccc(S(=O)(=O)N2CCN(S(=O)(=O)c3ccc4c(c3)OCCO4)CC2)c1`, the result on Pyruvate kinase PKM [2] and on Pyruvate kinase PKM [7] was inactive. The Activity in assay [3] was below 30%; in assay [4], below 30%; in assay [5], below 30%; at Pyruvate kinase PKM [6] it was 90%; in assay [8] it was below 30%.

In the case of `O=S(=O)(c1ccccc1)N1CCN(S(=O)(=O)c2ccc3c(c2)OCCO3)CC1`, the result at Pyruvate kinase PKM [2] and on Pyruvate kinase PKM [7] was inactive. Also, the Activity in assay [3] was below 30%; in assay [4], below 30%; in assay [5] it was below 30%; on Pyruvate kinase PKM [6], 108%; in assay [8], below 30%.

On to `O=S(=O)(NCCCCCCNS(=O)(=O)c1c(F)cccc1F)c1ccc2c(c1)OCCO2`, for which the result on Pyruvate kinase PKM [2] and at Pyruvate kinase PKM [7] was inactive. Further, the Activity in assay [3] was below 30%; in assay [4], below 30%; in assay [5], below 30%; at Pyruvate kinase PKM [6], 110%; in assay [8], below 30%.

As for `COc1ccc(S(=O)(=O)N2CCN(S(=O)(=O)c3c(F)cccc3F)CC2)cc1`, the result at Pyruvate kinase PKM [2] and at Pyruvate kinase PKM [7] was inactive. For the same molecule, the Activity is below 30% in assay [3]; below 30% in assay [4]; below 30% in assay [5]; 102% at Pyruvate kinase PKM [6]; below 30% in assay [8].

With `O=S(=O)(c1ccc2c(c1)OCCO2)N1CCN(S(=O)(=O)c2ccc3c(c2)OCCO3)CC1`, the result on Pyruvate kinase PKM [2] and on Pyruvate kinase PKM [7] was inactive. In addition, the Activity is below 30% in assay [3]; below 30% in assay [4]; below 30% in assay [5]; 89.7% on Pyruvate kinase PKM [6]; below 30% in assay [8].

In the case of `O=S(=O)(NCCCNS(=O)(=O)c1c(F)cccc1F)c1ccc2c(c1)OCCO2`, the outcome at Pyruvate kinase PKM [2] and at Pyruvate kinase PKM [7] was inactive. Moreover, the Activity in assay [3] was below 30%; in assay [4] it was below 30%; in assay [5], below 30%; on Pyruvate kinase PKM [6], 106%; in assay [8] it was below 30%.

With `C[C@H]1CN(S(=O)(=O)c2c(F)cccc2F)CCN1S(=O)(=O)c1ccc2c(c1)OCCO2`, the result at Pyruvate kinase PKM [2] and on Pyruvate kinase PKM [7] was inactive. The Activity in assay [3] is below 30%; in assay [4] it was below 30%; in assay [5], below 30%; at Pyruvate kinase PKM [6], 109%; in assay [8], below 30%.

For `O=S(=O)(c1ccc2c(c1)OCCO2)N1CCN(S(=O)(=O)c2ccc(F)cc2F)CC1`, the outcome on Pyruvate kinase PKM [2] and on Pyruvate kinase PKM [7] was inactive. The Activity in assay [3] is below 30%; in assay [4], below 30%; in assay [5], below 30%; at Pyruvate kinase PKM [6] it was 113%; in assay [8], below 30%.
